The inhibition is the relative decrease from the control value, in per cent. High values mean a strong effect, low ones a weak effect. A word on the Km: it is the concentration of substrate that gives half-maximal velocity.

This note sets out measurements from ChEMBL document CHEMBL1126945, “Synthesis and evaluation of 3-modified 1D-myo-inositols as inhibitors and substrates of phosphatidylinositol synthase and inhibitors of myo-inositol uptake by cells” (1993).

Assay [1] has as its target T1, CDP-diacylglycerol--inositol 3-phosphatidyltransferase (Mus musculus) (UniProt Q8VDP6).
T1 sequence (whole entry): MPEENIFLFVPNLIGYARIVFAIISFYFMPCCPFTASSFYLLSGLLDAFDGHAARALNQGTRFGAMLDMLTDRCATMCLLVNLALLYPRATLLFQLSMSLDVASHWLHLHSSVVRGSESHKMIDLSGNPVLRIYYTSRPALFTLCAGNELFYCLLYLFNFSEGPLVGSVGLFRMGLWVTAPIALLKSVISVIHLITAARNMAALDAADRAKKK
As to the kind of experiment: Tested as substrate of phosphatidylinositol synthase in mouse brain by measuring percent CMP formation compared with myo-inositol tested at 5 mM. It counts as functional, tissue-based. The method in brief: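 Mouse brain microsomes (12-day-old mice; 900g then 12000g pellet) as PtdIns synthase source. 37 °C, 50 mM Tris-HCl pH 8.3, 48 mM MgCl₂, 0.5 mM CDP-dipalmitin, 0.25% Triton X-100, 5 mM analogue or myo-inositol, 0.5 mg microsomal protein. Stopped in linear phase with CHCl₃-MeOH; aqueous CMP read at 280 nm. Expressed as % of myo-inositol; averages of two or more determinations.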

Assay [2] has as its target T1, CDP-diacylglycerol--inositol 3-phosphatidyltransferase (Mus musculus). Nature of the assay: Tested for inhibition of phosphatidylinositol synthase from mouse brain at 5 mM. The gist of the method:
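Mouse brain microsomal PtdIns synthase; incorporation of 0.5 mM myo-[2-³H]inositol into CHCl₃-soluble lipid at 37 °C with Tris-HCl pH 8.3, 48 mM MgCl₂, 0.5 mM CDP-dipalmitin, 0.25% Triton X-100, 5 mM analogue, 0.05 mg microsomal protein. Stopped at 20 min with HCl/MeOH and CHCl₃; organic phase scintillation counted. Averages of two or more determinations.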

Assay [3] is described as follows: Michaelis-Menten constant was determined.
Assay [4] is filed under the species Rattus norvegicus. Nature of the assay: Tested for inhibition of myo-[3H]inositol uptake in F111 rat fibroblast cells at 5 mM. The class given is functional. The method in brief: (§1)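 F111 rat fibroblasts grown overnight on coverslips in inositol-free DMEM with 10% dialyzed calf serum and 10 μM myo-inositol, washed, then incubated 120 min at 37 °C, 5% CO₂ in Krebs-Ringer (HEPES pH 7.4) with 10 μM myo-[³H]inositol and 5 mM analogue. Washed, lysed in 1% SDS; radioactivity counted and normalised to BCA protein.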

For assay [5], the species on record is Rattus norvegicus. Nature of the assay: Tested for inhibition of myo-inositol uptake in F111 rat fibroblast cells at 5 mM. The class given is functional. The gist of the method: as §1

`O[C@@H]1[C@@H](O)[C@@H](O)[C@@H](S)[C@@H](O)[C@@H]1O` returned a Formation in assay [1] of 1.5%. The compound further showed an inhibition in assay [2] of 40%.
As to `O[C@H]1[C@H](O)[C@@H](O)[C@H](O)[C@@H](O)[C@H]1O`, the Km in assay [3] came to 1500 µM. This compound also yielded a Formation in assay [1] of 100%.
In turn, `[N-]=[N+]=N[C@@H]1[C@H](O)[C@H](O)[C@@H](O)[C@@H](O)[C@@H]1O` yielded a Formation in assay [1] of 1%. In assay [2], this compound registered an inhibition of 17%.
For the compound `O[C@@H]1[C@@H](O)[C@H](O)[C@@H](F)[C@@H](O)[C@H]1O`, in the assay filed under Rattus norvegicus [4], testing at 5000 µM gave an inhibition of 97%. For the same compound, in assay [1], the Formation was 7%. Further, in assay [2], the inhibition came to 37%.
For the compound `N[C@H]1[C@@H](O)[C@H](O)[C@H](O)[C@@H](O)[C@H]1O`, at 5000 µM the inhibition in the assay listed under Rattus norvegicus [4] was 87%. This compound also displayed a Formation in assay [1] of 9%. This compound registered an inhibition in assay [2] of 19%.
`O[C@@H]1[C@H](F)[C@@H](O)[C@@H](O)[C@H](O)[C@@H]1O` showed a Formation in assay [1] of 28%. In addition, the inhibition in assay [2] was found to be 22%.
With `O[C@H]1[C@@H](O)[C@H](O)C[C@H](O)[C@@H]1O`, the Formation in assay [1] was determined as 6%. This compound also registered an inhibition at 5000 µM in the assay filed under Rattus norvegicus [5] of 80%. The compound further showed an inhibition in assay [2] of 9%.
Regarding `O[C@@H]1[C@@H](O)[C@H](O)[C@@H](Cl)[C@@H](O)[C@H]1O`, in assay [1], the Formation was 1%. Moreover, the inhibition in assay [2] was found to be 30%.
The compound `CO[C@H]1C[C@@H](O)[C@H](O)[C@H](O)[C@H]1O` had a Formation in assay [1] of 0%. The inhibition in assay [2] amounted to 28%.
Consider `O=C1[C@@H](O)[C@H](O)[C@@H](O)[C@H](O)[C@@H]1O`, for which the Formation in assay [1] stood at 7%. In assay [2], this compound had an inhibition of 47%.
`CO[C@@H]1[C@H](O)[C@@H](O)[C@@H](O)[C@H](O)[C@@H]1N=[N+]=[N-]` gave a Formation in assay [1] of 0%. In assay [2], the inhibition came out at 10%.
